The test system of data set [1] is Plasmodium falciparum. The data set can be described thus: Antiplasmodial activity against mefloquine-resistant Plasmodium falciparum D6 assessed as inhibition of [3H]-hypoxanthine uptake after 48 hrs by liquid scintillation counting analysis. The class given is functional, organism-based. The method, boiled down: (§1)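 IC50 from inhibition of [3H]hypoxanthine uptake by P. falciparum W2 or D6 parasites. Values come from a single experiment.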

In data set [2] the test system is Plasmodium falciparum. In words: Resistant index, ratio of IC50 for chloroquine, quinine and pyrimethamine-resistant Plasmodium falciparum W2 to IC50 for mefloquine-resistant Plasmodium falciparum D6. The class given is functional. The method, boiled down:
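Index is W2 IC50 divided by D6 IC50. Each IC50 is from inhibition of [3H]hypoxanthine uptake in a single experiment.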

The test system of data set [3] is Plasmodium falciparum. The data set can be described thus: Antiplasmodial activity against chloroquine, quinine and pyrimethamine-resistant Plasmodium falciparum W2 assessed as inhibition of [3H]-hypoxanthine uptake after 48 hrs by liquid scintillation counting analysis. In kind it is functional, organism-based. The method, boiled down: as §1
The nature of data set [4]: Half life in mouse liver microsomes at 25 uM by LC-MS analysis. The class given is ADME.
Data set [5] can be described thus: Half life in human liver microsomes at 25 uM by LC-MS analysis. In kind it is ADME. The method, boiled down: (§2)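 Test compound at 25 µM with pooled human liver microsomes (0.5 mg/mL total protein) in 0.1 M sodium phosphate, pH 7.4. An NADPH-regenerating system was included (1.25 mM NADP+, 3.3 mM glucose-6-phosphate, 3.3 mM MgCl2). Reaction was started with glucose-6-phosphate dehydrogenase (1 unit/mL final). Parent remaining at various time points was measured by LC-MS. Half-life assumed first-order decay; values from one experiment.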

A short description of data set [6]: Bio-transformation in human liver microsomes at 25 uM after 30 mins by LC-MS analysis. The class given is ADME. As to conditions: read-out: Drug metabolism. The method, boiled down:
as §2

Where only a bound is given, the exact number is not on record here.

What is called IC50 is the concentration that gives 50% inhibition. Consider `CCOC(C(=O)Nc1ccc2ccccc2n1)c1ccc(Cl)c(Cl)c1` (stereo not drawn), for which the IC50 in the data set with Plasmodium falciparum [1] came out at 19 µM; with Plasmodium falciparum [3], 15 µM. For the same molecule, the “Ratio IC50” value with Plasmodium falciparum [2] is 0.76.

With `CCOC(C(=O)Nc1cnc2ccccc2c1)c1ccc(Cl)c(Cl)c1` (stereo not drawn), the IC50 in the data set with Plasmodium falciparum [1] is 13 µM; in the data set with Plasmodium falciparum [3], 5.9 µM.

Broadly, the half-life is the time needed for the level to fall by half in the phase considered. `CCOC(C(=O)Nc1ccc(Cl)cc1Cl)c1cnc2ccccc2c1` (stereo not drawn): the half-life at 25 µM in data set [4] and in data set [5] was greater than 60 min throughout. The IC50 in the data set on Plasmodium falciparum [1] came to 4.5 µM; in the data set with Plasmodium falciparum [3], 2 µM. Further, the “Ratio IC50” value with Plasmodium falciparum [2] is reported as 0.43.

For `CCOC(C(=O)Nc1ccc(Cl)cc1)c1ccc(Cl)cc1` (stereo not drawn), the concentration for half-maximal inhibition (IC50) in the data set on Plasmodium falciparum [1] worked out at 7.3 µM; in the data set with Plasmodium falciparum [3], 11 µM. In addition, the “Ratio IC50” value with Plasmodium falciparum [2] turned out to be 1.5. Further, the metabolised at 0.5 h, 25 µM in data set [6] worked out at 0%.

Consider `CCOC(C(=O)Nc1ccc(Cl)cc1Cl)c1ccnc2ccccc12` (stereo not drawn), for which the half-life at 25 µM in data set [4] and in data set [5] was greater than 60 min in each case. The half-inhibitory concentration (IC50) with Plasmodium falciparum [1] was 6.9 µM; with Plasmodium falciparum [3], 1.8 µM. For the same molecule, the “Ratio IC50” value with Plasmodium falciparum [2] is listed as 0.26.

`CCOC(C(=O)Nc1ccc2ccccc2n1)c1ccc(Cl)cc1Cl` (stereo not drawn): the IC50 was found to be 15 µM in the data set on Plasmodium falciparum [1] and 14 µM in the data set with Plasmodium falciparum [3]. For the same molecule, in the data set with Plasmodium falciparum [2], the “Ratio IC50” value was determined as 0.88.

Take `CCOC(C(=O)Nc1cccc2cccnc12)c1ccc(Cl)cc1Cl` (stereo not drawn): the IC50 with Plasmodium falciparum [1] and in the data set with Plasmodium falciparum [3] was greater than 27 µM in each case.

As to `CCOC(C(=O)Nc1cc(Cl)ccc1Cl)c1ccnc2ccccc12` (stereo not drawn), the values for the IC50 in the data set on Plasmodium falciparum [1] and in the data set with Plasmodium falciparum [3] were 14 µM and 15 µM, respectively. Moreover, the “Ratio IC50” value in the data set on Plasmodium falciparum [2] stood at 1.

As to `O=C(/C=C/c1ccc(Cl)cc1)c1ccc(Cl)cc1` [4',4-DICHLOROCHALCONE], the IC50 with Plasmodium falciparum [1] amounted to 2.6 µM; in the data set on Plasmodium falciparum [3], 5.3 µM. In addition, the “Ratio IC50” value with Plasmodium falciparum [2] amounted to 2. Moreover, the metabolised at 0.5 h, 25 µM in data set [6] came to 85%.

As to `CCOC(C(=O)Nc1ccc2ncccc2c1)c1ccc(Cl)c(Cl)c1` (stereo not drawn), the 50% inhibitory concentration (IC50) in the data set with Plasmodium falciparum [1] stood at 7.7 µM; in the data set with Plasmodium falciparum [3], 9.1 µM.

Regarding `O=C(/C=C/c1ccnc2ccccc12)c1cc(Cl)ccc1Cl`, the metabolised at 0.5 h, 25 µM in data set [6] was determined as 100%.

Regarding `CCOC(C(=O)Nc1cccc2ncccc12)c1ccc(Cl)cc1Cl` (stereo not drawn), the IC50 with Plasmodium falciparum [1] and in the data set on Plasmodium falciparum [3] was greater than 27 µM throughout.

As for `O=C(/C=C/c1cnc2ccccc2c1)c1cc(Cl)ccc1Cl`, the metabolised at 0.5 h, 25 µM in data set [6] is 100%.

Consider `CCOC(C(=O)Nc1cccc2cccnc12)c1cc(Cl)ccc1Cl` (stereo not drawn), for which the IC50 in the data set on Plasmodium falciparum [1] was 14 µM; in the data set on Plasmodium falciparum [3], greater than 27 µM.

Regarding `CCOC(C(=O)Nc1ccc2ncccc2c1)c1cc(Cl)ccc1Cl` (stereo not drawn), the half-maximal inhibitory concentration (IC50) in the data set with Plasmodium falciparum [1] and in the data set on Plasmodium falciparum [3] was greater than 17 µM throughout.

With `CCOC(C(=O)Nc1ccnc2ccccc12)c1ccc(Cl)c(Cl)c1` (stereo not drawn), the half-life at 25 µM in data set [4] amounted to 30 min; in data set [5], 27 min. Moreover, the IC50 with Plasmodium falciparum [1] turned out to be 3.2 µM; with Plasmodium falciparum [3], 1.7 µM. In addition, in the data set with Plasmodium falciparum [2], the “Ratio IC50” value is recorded as 0.53.

For the molecule `CCOC(C(=O)Nc1cccc2ncccc12)c1cc(Cl)ccc1Cl` (stereo not drawn), the half-inhibitory concentration (IC50) is 11 µM in the data set with Plasmodium falciparum [1] and 15 µM in the data set with Plasmodium falciparum [3]. For the same molecule, the “Ratio IC50” value in the data set on Plasmodium falciparum [2] turned out to be 1.4.

For the molecule `CCOC(C(=O)Nc1ccc2ncccc2c1)c1ccc(Cl)cc1Cl` (stereo not drawn), the IC50 in the data set on Plasmodium falciparum [1] worked out at 15 µM; in the data set with Plasmodium falciparum [3], 14 µM. Moreover, the “Ratio IC50” value with Plasmodium falciparum [2] stood at 0.92.

For `CCOC(C(=O)Nc1cc(Cl)ccc1Cl)c1cnc2ccccc2c1` (stereo not drawn), the concentration for half-maximal inhibition (IC50) with Plasmodium falciparum [1] and in the data set with Plasmodium falciparum [3] was 14 µM each time. The “Ratio IC50” value in the data set on Plasmodium falciparum [2] turned out to be 1.1.

As to `CCOC(C(=O)Nc1cccc2cccnc12)c1ccc(Cl)c(Cl)c1` (stereo not drawn), the IC50 in the data set with Plasmodium falciparum [1] was 20 µM; with Plasmodium falciparum [3] it was 16 µM. For the same molecule, in the data set on Plasmodium falciparum [2], the “Ratio IC50” value was 0.84.

For `O=C(/C=C/c1ccnc2ccccc12)c1ccc(Cl)c(Cl)c1`, in data set [6], the metabolised at 0.5 h, 25 µM was 100%.

Take `CCOC(C(=O)Nc1cnc2ccccc2c1)c1ccc(Cl)cc1Cl` (stereo not drawn): the 50% inhibitory concentration (IC50) stood at 9.8 µM in the data set with Plasmodium falciparum [1] and 27 µM in the data set with Plasmodium falciparum [3]. Besides, the “Ratio IC50” value in the data set on Plasmodium falciparum [2] came out at 2.7.

On to `CCOC(C(=O)Nc1ccc(Cl)c(Cl)c1)c1cnc2ccccc2c1` (stereo not drawn), for which the IC50 with Plasmodium falciparum [1] came to 18 µM; with Plasmodium falciparum [3], 13 µM. In the data set with Plasmodium falciparum [2], the “Ratio IC50” value worked out at 0.71.

On to `CCOC(C(=O)Nc1cccc2ncccc12)c1ccc(Cl)c(Cl)c1` (stereo not drawn), for which the half-inhibitory concentration (IC50) in the data set on Plasmodium falciparum [1] and in the data set with Plasmodium falciparum [3] was greater than 27 µM each time.

`CCOC(C(=O)Nc1ccnc2ccccc12)c1cc(Cl)ccc1Cl` (stereo not drawn): the IC50 in the data set with Plasmodium falciparum [1] was determined as 12 µM; in the data set with Plasmodium falciparum [3], 14 µM. For the same molecule, the “Ratio IC50” value in the data set on Plasmodium falciparum [2] is 1.2.

In the case of `CCOC(C(=O)Nc1cnc2ccccc2c1)c1cc(Cl)ccc1Cl` (stereo not drawn), the half-life at 25 µM in data set [4] worked out at 9 min; in data set [5] it was 27 min. For the same molecule, the results for the 50% inhibitory concentration (IC50) in the data set with Plasmodium falciparum [1] and in the data set on Plasmodium falciparum [3] were 6.7 µM and 9.6 µM, respectively. For the same molecule, the “Ratio IC50” value in the data set with Plasmodium falciparum [2] amounted to 1.4.

Regarding `CCOC(C(=O)Nc1ccc2ccccc2n1)c1cc(Cl)ccc1Cl` (stereo not drawn), the concentration for half-maximal inhibition (IC50) in the data set with Plasmodium falciparum [1] was 19 µM; with Plasmodium falciparum [3], greater than 27 µM.

As to `CCOC(C(=O)Nc1ccc(Cl)c(Cl)c1)c1ccnc2ccccc12` (stereo not drawn), the IC50 with Plasmodium falciparum [1] was 15 µM; in the data set with Plasmodium falciparum [3], 12 µM. Also, the “Ratio IC50” value in the data set on Plasmodium falciparum [2] is on record as 0.8.

As for `CCOC(C(=O)Nc1ccnc2ccccc12)c1ccc(Cl)cc1Cl` (stereo not drawn), the half-inhibitory concentration (IC50) was determined as 14 µM in the data set on Plasmodium falciparum [1] and 15 µM with Plasmodium falciparum [3]. Moreover, the “Ratio IC50” value with Plasmodium falciparum [2] is given as 1.

For the origin of these results see ChEMBL document CHEMBL3751754, “In vitro efficacy of 2,N-bisarylated 2-ethoxyacetamides against Plasmodium falciparum” (Bioorg Med Chem Lett, 2016).
